Reference: ChEMBL document CHEMBL4689842, “EUbOPEN Chemogenomics Library wave 1” (2021)

Tested on: U2OS
Assay: Multiplex assay against U2OS
Assay type: toxicity, cell-based
Settings: human
Outline: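 Imaging took place on a CQ1 microscope at 37°C and 5% CO2 once compound had been added to live cells stained at seeding with Hoechst33342, BioTracker Green Microtubule Cytoskeleton Dye, MitoTracker Red and Annexin V Alexa Fluor 680. CellPathfinder machine-learning gating classed cells as Hoechst high-intensity objects or normal cells, classed normal cells as having healthy, pyknosed or fragmented nuclei, and classed pyknosed cells as mitotic or apoptotic. Tubulin, mitochondrial-mass and membrane-permeability phenotypes are per cents of the healthy-nucleus cells.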

[1] = 12 h, 1 µM, compound concentration 1 uM, replicate 1
[2] = 12 h, 1 µM, compound concentration 1 uM, replicate 2
[3] = 12 h, 10 µM, compound concentration 10 uM, replicate 1
[4] = 12 h, 10 µM, compound concentration 10 uM, replicate 2
[5] = 24 h, 1 µM, compound concentration 1 uM, replicate 1
[6] = 24 h, 1 µM, compound concentration 1 uM, replicate 2
[7] = 24 h, 10 µM, compound concentration 10 uM, replicate 1
[8] = 24 h, 10 µM, compound concentration 10 uM, replicate 2
[9] = 48 h, 1 µM, compound concentration 1 uM, replicate 1
[10] = 48 h, 1 µM, compound concentration 1 uM, replicate 2
[11] = 48 h, 10 µM, compound concentration 10 uM, replicate 1
[12] = 48 h, 10 µM, compound concentration 10 uM, replicate 2

## CC(C)NCC(O)COc1ccc(CCOCC2CC2)cc1.Cl (configuration not stated) [BETAXOLOL HYDROCHLORIDE]
[1]
  Population Apoptotic (%): 60%
  Population Fragmented Nuclei (%): 9%
  Population Healthy Nuclei (%): 84%
  Population Hoechst High Intensity Objects (%): 8%
  Population Mitochondria Different-Phenotype (%): 14%
  Population Mitotic Cells (%): 40%
  Population Normal (%): 92%
  Population Pyknosed Nuclei (%): 6%
  Population Tubulin-Different-Phenotype (%): 12%
  Total Cell Count: 175
[2]
  Population Apoptotic (%): 100%
  Population Fragmented Nuclei (%): 2%
  Population Healthy Nuclei (%): 95%
  Population Hoechst High Intensity Objects (%): 16%
  Population Membrane Permeable-Phenotype (%): 6%
  Population Mitochondria Different-Phenotype (%): 2%
  Population Mitotic Cells (%): 0%
  Population Normal (%): 83%
  Population Pyknosed Nuclei (%): 2%
  Population Tubulin-Different-Phenotype (%): 9%
  Total Cell Count: 55
[3]
  Population Apoptotic (%): 52%
  Population Fragmented Nuclei (%): 14%
  Population Healthy Nuclei (%): 69%
  Population Hoechst High Intensity Objects (%): 5%
  Population Membrane Permeable-Phenotype (%): 2%
  Population Mitochondria Different-Phenotype (%): 64%
  Population Mitotic Cells (%): 47%
  Population Normal (%): 94%
  Population Pyknosed Nuclei (%): 16%
  Population Tubulin-Different-Phenotype (%): 53%
  Total Cell Count: 124
[4]
  Population Apoptotic (%): 23%
  Population Fragmented Nuclei (%): 9%
  Population Healthy Nuclei (%): 77%
  Population Hoechst High Intensity Objects (%): 7%
  Population Membrane Permeable-Phenotype (%): 5%
  Population Mitochondria Different-Phenotype (%): 72%
  Population Mitotic Cells (%): 76%
  Population Normal (%): 92%
  Population Pyknosed Nuclei (%): 13%
  Population Tubulin-Different-Phenotype (%): 49%
  Total Cell Count: 107
[5]
  Population Apoptotic (%): 28%
  Population Fragmented Nuclei (%): 8%
  Population Healthy Nuclei (%): 83%
  Population Membrane Permeable-Phenotype (%): 3%
  Population Mitochondria Different-Phenotype (%): 10%
  Population Mitotic Cells (%): 71%
  Population Pyknosed Nuclei (%): 7%
  Population Tubulin-Different-Phenotype (%): 8%
  Total Cell Count: 202
[6]
  Population Apoptotic (%): 33%
  Population Fragmented Nuclei (%): 3%
  Population Healthy Nuclei (%): 85%
  Population Hoechst High Intensity Objects (%): 5%
  Population Membrane Permeable-Phenotype (%): 4%
  Population Mitochondria Different-Phenotype (%): 6%
  Population Mitotic Cells (%): 66%
  Population Normal (%): 94%
  Population Pyknosed Nuclei (%): 10%
  Population Tubulin-Different-Phenotype (%): 2%
  Total Cell Count: 59
[7]
  Population Apoptotic (%): 57%
  Population Fragmented Nuclei (%): 13%
  Population Healthy Nuclei (%): 70%
  Population Hoechst High Intensity Objects (%): 6%
  Population Membrane Permeable-Phenotype (%): 7%
  Population Mitochondria Different-Phenotype (%): 59%
  Population Mitotic Cells (%): 42%
  Population Normal (%): 93%
  Population Pyknosed Nuclei (%): 16%
  Population Tubulin-Different-Phenotype (%): 31%
  Total Cell Count: 139
[8]
  Population Apoptotic (%): 40%
  Population Fragmented Nuclei (%): 7%
  Population Healthy Nuclei (%): 78%
  Population Hoechst High Intensity Objects (%): 5%
  Population Membrane Permeable-Phenotype (%): 5%
  Population Mitochondria Different-Phenotype (%): 78%
  Population Mitotic Cells (%): 60%
  Population Normal (%): 94%
  Population Pyknosed Nuclei (%): 15%
  Population Tubulin-Different-Phenotype (%): 46%
  Total Cell Count: 106
[9]
  Population Apoptotic (%): 25%
  Population Fragmented Nuclei (%): 8%
  Population Healthy Nuclei (%): 81%
  Population Membrane Permeable-Phenotype (%): 2%
  Population Mitochondria Different-Phenotype (%): 7%
  Population Mitotic Cells (%): 74%
  Population Pyknosed Nuclei (%): 10%
  Population Tubulin-Different-Phenotype (%): 6%
  Total Cell Count: 296
[10]
  Population Apoptotic (%): 50%
  Population Fragmented Nuclei (%): 9%
  Population Healthy Nuclei (%): 80%
  Population Hoechst High Intensity Objects (%): 3%
  Population Membrane Permeable-Phenotype (%): 5%
  Population Mitochondria Different-Phenotype (%): 16%
  Population Mitotic Cells (%): 50%
  Population Normal (%): 96%
  Population Pyknosed Nuclei (%): 9%
  Population Tubulin-Different-Phenotype (%): 10%
  Total Cell Count: 87
[11]
  Population Apoptotic (%): 52%
  Population Fragmented Nuclei (%): 19%
  Population Healthy Nuclei (%): 68%
  Population Hoechst High Intensity Objects (%): 4%
  Population Membrane Permeable-Phenotype (%): 3%
  Population Mitochondria Different-Phenotype (%): 34%
  Population Mitotic Cells (%): 47%
  Population Normal (%): 95%
  Population Pyknosed Nuclei (%): 12%
  Population Tubulin-Different-Phenotype (%): 21%
  Total Cell Count: 200
[12]
  Population Apoptotic (%): 54%
  Population Fragmented Nuclei (%): 9%
  Population Healthy Nuclei (%): 75%
  Population Hoechst High Intensity Objects (%): 5%
  Population Membrane Permeable-Phenotype (%): 9%
  Population Mitochondria Different-Phenotype (%): 50%
  Population Mitotic Cells (%): 45%
  Population Normal (%): 94%
  Population Pyknosed Nuclei (%): 15%
  Population Tubulin-Different-Phenotype (%): 25%
  Total Cell Count: 152
